Common to all, as to format: functional, cell-based
The subject of experiment [1] is XF498. The experiment can be described thus: Cytotoxicity against human XF498 cells by SRB assay. The method, boiled down: (§1)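 Sulforhodamine B (SRB) cytotoxicity assay on cultured human cancer lines: A549 (non-small cell lung adenocarcinoma), SK-OV-3 (ovarian), SK-MEL-2 (skin melanoma), XF498 (CNS). Assays were run at the Korea Research Institute of Chemical Technology. Etoposide served as positive control. Potency is expressed as IC50 in µM.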

The test system of experiment [2] is SK-MEL-2. Briefly: Cytotoxicity against human SK-MEL-2 cells by SRB assay. In outline:
as §1

In experiment [3] the test system is SK-OV-3. The experiment can be described thus: Cytotoxicity against human SKOV3 cells by SRB assay. In outline: as §1
For experiment [4], the system named is A549. The experiment can be described thus: Cytotoxicity against human A549 cells by SRB assay. The method, boiled down: as §1

The record followed here is ChEMBL document CHEMBL1667736, “Tirucallane triterpenoids from Cornus walteri” (J Nat Prod, 2011).

SMILES strings stand for the structures.

In the case of `COC(C)(C)/C=C/C[C@H](C)[C@@H]1CC[C@]2(C)C3=CCC4C(C)(C)C(=O)CC[C@]4(C)[C@H]3CC[C@@]12C` (stereo partly drawn) [(-)-LEUCOPHYLLONE], the half-maximal inhibitory concentration (IC50) amounted to 18.2 µM in experiment [1], 21.2 µM in experiment [2], 18 µM in experiment [3] and 24.9 µM in experiment [4].

Consider `COC(C)(C)/C=C/C[C@H](C)[C@@H]1CC[C@]2(C)C3=CCC4C(C)(C)[C@@H](O)CC[C@]4(C)[C@H]3CC[C@@]12C` (stereo not given in full) [CORNUSALTERIN A], for which the IC50 in experiment [1] came to 17.4 µM; in experiment [2] it was 12.1 µM; in experiment [3] it was 12.5 µM; in experiment [4], 22.2 µM.

In the case of `COC(C)(C)/C=C/C[C@H](C)[C@@H]1CC[C@]2(C)[C@@H]3CCC4C(C)(C)C(=O)CC[C@]4(C)[C@H]3CC[C@@]12C` (stereo not given in full) [CORNUSALTERIN B], the concentration for half-maximal inhibition (IC50) was found to be 28.7 µM in experiment [1], 18 µM in experiment [2], 19.2 µM in experiment [3] and 28.8 µM in experiment [4].

Turning to `COC(C)(C)/C=C/C[C@H](C)[C@@H]1CC[C@]2(C)[C@@H]3CCC4C(C)(C)[C@@H](O)CC[C@]4(C)[C@H]3CC[C@@]12C` (stereo not given in full) [CORNUSALTERIN C], the half-maximal inhibitory concentration (IC50) in experiment [1] worked out at 17.6 µM; in experiment [2], 11.9 µM; in experiment [3], 16.5 µM; in experiment [4] it was 23.6 µM.

For the molecule `C=C(C)/C=C/C[C@H](C)[C@@H]1CC[C@]2(C)C3=CCC4C(C)(C)C(=O)CC[C@]4(C)[C@H]3CC[C@@]12C` (stereo not given in full) [CORNUSALTERIN D], the IC50 was 17.8 µM in experiment [1], 12.7 µM in experiment [2], 14.5 µM in experiment [3] and 26.9 µM in experiment [4].

For `CC(C)CCC[C@H](C)[C@@H]1CC[C@]2(C)C3=CCC4C(C)(C)C(=O)C=C[C@]4(C)[C@H]3CC[C@@]12C` (stereo not given in full) [CORNUSALTERIN E], the IC50 in experiment [1] turned out to be 13.1 µM; in experiment [2], 12.5 µM; in experiment [3] it was 14.1 µM; in experiment [4], 18.4 µM.

As to `CC(C)CCC[C@H](C)[C@@H]1CC[C@]2(C)C3=CCC4C(C)(C)C=CC(=O)[C@]4(C)[C@H]3CC[C@@]12C` (stereo not given in full) [CORNUSALTERIN F], the IC50 came to 24.6 µM in experiment [1], 21.4 µM in experiment [2], 27.3 µM in experiment [3] and 27 µM in experiment [4].

In the case of `CO[C@@H](C=C(C)C)C[C@H](C)[C@@H]1CC[C@]2(C)C3=CCC4C(C)(C)C(=O)CC[C@]4(C)[C@H]3CC[C@@]12C` (stereo not given in full) [CORNUSALTERIN G], the IC50 in experiment [1] was 20.5 µM; in experiment [2], 18 µM; in experiment [3], 26.9 µM; in experiment [4], 29.9 µM.

`CO[C@H](C=C(C)C)C[C@H](C)[C@@H]1CC[C@]2(C)C3=CCC4C(C)(C)C(=O)CC[C@]4(C)[C@H]3CC[C@@]12C` (stereo not given in full) [CORNUSALTERIN H]: the IC50 in experiment [1] turned out to be 18.6 µM; in experiment [2] it was 17.7 µM; in experiment [3] it was 21.4 µM; in experiment [4] it was 28.5 µM.

Turning to `CO[C@H](C=C(C)C)C[C@H](C)[C@@H]1CC[C@]2(C)C3=CCC4C(C)(C)C(=O)CC[C@]4(C)C3=CC[C@@]12C` (stereo not given in full) [CORNUSALTERIN I], the 50% inhibitory concentration (IC50) in experiment [1] was determined as 12.3 µM; in experiment [2], 10.4 µM; in experiment [3], 13.5 µM; in experiment [4], 17.6 µM.

Take `CO[C@@H](C=C(C)C)C[C@H](C)[C@@H]1CC[C@]2(C)C3=CCC4C(C)(C)[C@@H](O)CC[C@]4(C)[C@H]3CC[C@@]12C` (stereo not given in full) [CORNUSALTERIN J]: the IC50 in experiment [1] came to 18.2 µM; in experiment [2], 12.3 µM; in experiment [3], 17.8 µM; in experiment [4], 25.4 µM.

On to `CC(C)CCC[C@H](C)[C@@H]1CC[C@]2(C)[C@@H]3CC=C4C(C)(C)C(=O)C[C@@H](O)[C@]4(C)[C@H]3CC[C@@]12C` [CORNUSALTERIN K], for which the IC50 is 12 µM in experiment [1], 12.4 µM in experiment [2], 12.8 µM in experiment [3] and 11.7 µM in experiment [4].

For `CC(C)=C[C@@H]1C[C@@H]([C@@H]2CC[C@]3(C)C4=CCC5C(C)(C)C(=O)CC[C@]5(C)[C@H]4CC[C@@]23C)CO1` (stereo not given in full) [CORNUSALTERIN L], the IC50 in experiment [1] was 5.81 µM; in experiment [2], 4.73 µM; in experiment [3] it was 3.82 µM; in experiment [4] it was 4.29 µM.

As to `CC(C)=C[C@H]1C[C@@H]([C@@H]2CC[C@]3(C)C4=CCC5C(C)(C)C(=O)CC[C@]5(C)[C@H]4CC[C@@]23C)CO1` (stereo not given in full) [DEOXYFLINDISSONE], the IC50 in experiment [1] stood at 5.1 µM; in experiment [2], 6.07 µM; in experiment [3], 3.64 µM; in experiment [4] it was 4.02 µM.

For the molecule `COc1cc([C@@H]2c3cc4c(cc3[C@@H](O[C@@H]3O[C@@H]5CO[C@@H](C)O[C@H]5[C@H](O)[C@H]3O)[C@H]3COC(=O)[C@H]23)OCO4)cc(OC)c1O` [ETOPOSIDE], the IC50 in experiment [1] was determined as 1.72 µM; in experiment [2] it was 1.17 µM; in experiment [3], 1.81 µM; in experiment [4], 1.85 µM.
